Measurements gathered from unrelated publications.
Compare with care: the assays were run in different laboratories. pIC50: −log10 of the molar value. In brackets after ≈: the same amount, converted by molar mass.

FC1CCN(C2(CNCc3ccc(-c4ccccc4Cl)o3)COC2)C1 (stereo not shown)
viability (GBM6; cell growth or viability; 30 µM, 48 h): 47.4%

COc1ccc(Sc2ccc(C)cc2)c(OC)c1OC
pIC50 (Leishmania braziliensis; parasite growth, MTT; 24 h, promastigote): 4.39

Cc1nc2ccc(-c3ccc(OC(F)(F)F)cc3)cc2c(O)c1C#N
pIC50 (HEK293; cell growth or viability): < 5.00

CC1=NN(CNc2ccc(C(=O)O)cc2)C(=O)C1=NNn1c(-c2ccccc2)nc2ccccc2c1=O
MIC (Trichophyton rubrum; microbial growth, broth dilution): 101 µM (≈ 50 µg/mL)

CC(C)(C)CC(C)(C)Nc1c(-c2ccc(Cl)cc2)nc2ncccn12
pIC50 (Leishmania amazonensis; parasite growth, MTT; 72 h, promastigote): 4.44

Cc1cccc2cc(CNCC3(N4CCCC4)COC3)cnc12
viability (T98G; cell growth or viability; 30 µM, 48 h): 92.1%

COc1cccc(-c2nc3ncccn3c2NC(C)(C)CC(C)(C)C)c1
pIC50 (Leishmania amazonensis; parasite growth, MTT; 72 h, promastigote): 4.77

CCOC(=O)c1cn(CC)c2cc(N3CCCCCC3)c(F)cc2c1=O
pIC50 (HEK293; cell growth or viability): < 5.00

c1cnc2nc(-c3ccc4c(c3)OCO4)c(NCCN3CCOCC3)n2c1
pIC50 (Leishmania amazonensis; parasite growth, MTT; 72 h, promastigote): < 4.00

O=C(Nc1cccc(-c2cccc(-c3nc4ccccc4[nH]3)c2)c1)NC1CC1c1ccccc1 (stereo not shown)
pIC50 (HEK293; cell growth or viability): < 5.00

O=C(Nc1ccccc1-c1ccc(F)c(F)c1)c1nccnc1C(F)(F)F
EC50 (Rhizoctonia solani; microbial growth): 0.2 µg/mL (≈ 0.527 µM)

Cc1[nH]c(C)c(-c2ccc(OCCCCSc3ccncc3)cc2)c(=O)c1Br
pIC50 (HEK293; cell growth or viability): < 5.00

CC1=NN(CNC(=O)c2ccccn2)C(=O)C1=NNn1c(-c2ccccc2)nc2ccccc2c1=O
MIC (Trichophyton rubrum; microbial growth, broth dilution): 104 µM (≈ 50 µg/mL)

CC(C)(C)Nc1c(-c2ccc3c(c2)OCO3)nc2ncccn12
pIC50 (Leishmania amazonensis; parasite growth, MTT; 72 h, promastigote): < 4.00

CC(=O)NCN1N=C(C)C(=NNn2c(-c3ccccc3)nc3ccccc3c2=O)C1=O
MIC (Trichophyton rubrum; microbial growth, broth dilution): 120 µM (≈ 50 µg/mL)

COc1ccc(S(=O)(=O)c2ccc(C)cc2)c(OC)c1OC
pIC50 (Leishmania braziliensis; parasite growth, MTT; 24 h, promastigote): 4.04
